# Sampled rows, rich in hits. Any-hit rate of the full collection: about 2.9%.
# PRMT1 inh – PRMT1 methyltransferase inhibitors, primary screen, biochemical, fluorescence polarization | Protein arginine N-methyltransferase 1 (Homo sapiens), Q99873 | recombinant PRMT1, activity-based probe fluorescence polarization | inhibition, % at 2.79 µM | 370,000 compounds, 1.3% hits;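 active = inhibition above about 21% made by adding two undisclosed values, limit read from the data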
# Target sequence (Q99873 whole entry, looked up): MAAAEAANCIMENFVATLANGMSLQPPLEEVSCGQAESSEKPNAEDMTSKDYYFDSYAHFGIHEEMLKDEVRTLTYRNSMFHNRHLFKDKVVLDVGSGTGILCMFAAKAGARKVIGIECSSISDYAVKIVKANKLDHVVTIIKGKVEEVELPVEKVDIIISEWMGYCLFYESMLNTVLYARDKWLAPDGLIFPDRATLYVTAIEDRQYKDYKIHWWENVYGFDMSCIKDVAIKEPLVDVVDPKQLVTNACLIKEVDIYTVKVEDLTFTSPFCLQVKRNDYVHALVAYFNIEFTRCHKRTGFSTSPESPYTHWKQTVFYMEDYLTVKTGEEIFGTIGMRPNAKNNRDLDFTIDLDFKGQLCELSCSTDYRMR
# APOBEC3G inh – APOBEC3G DNA deaminase inhibitors, primary screen, biochemical, fluorescence, single-stranded DNA substrate, uHTS. inhibition, % at 20 µM. recombinant A3G, ssDNA deamination FAM/TAMRA fluorescence. DNA dC->dU-editing enzyme APOBEC-3G (Homo sapiens), Q9HC16. AID 493012, 2011. 330,000 compounds, 0.28% hits;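 active = inhibition of at least 40% at 20 µM, with no more than 30% in the related APOBEC3A deaminase screen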
# HCV NS3 hel inh – inhibitors of HCV NS3 helicase, primary screen, biochemical, Cy5 molecular beacon fluorescence; 290,000 compounds, 0.56% hits; NS3 helicase DNA unwinding; Hepatitis C virus NS3 helicase; inhibition, % at 10.9 µM; AID 1800, 2009;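 active = inhibition above the mean of all tested compounds plus 3 SD, set per campaign, cut at about 35% in these data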
#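 Test system: hepatitis C virus NS3 helicase domain fragment enzyme. Also added: annealed dual-labelled DNA beacon duplex, ATP-started. Timing: 60 min unwinding reaction at 25 °C after ATP addition. Technique: Cy5 fluorescence. Measure: % inhibition of unwinding.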
# HCV core dimer – inhibitors of HCV core protein dimerization, primary screen, biochemical, TR-FRET, high-throughput; TR-FRET GST/Flag-core106 dimerization, 1536-well; inhibition, % at 5 µM; 300,000 compounds, 0.33% hits; AID 1899, 2009;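 active = inhibition above the mean of all tested compounds plus 3 SD, set per screening campaign, cut at about 45% in these data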
#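 Assay system: tagged HCV core106 pair (GST and Flag); medium: KF-containing HEPES buffer, pH 7.45, DTT, CHAPS, BSA; also added: Eu donor and XL665 acceptor anti-tag antibodies; dosing: 5 µM single dose; timing: compound-protein-antibody incubation 4 h at 22.5 °C; signal: TR-FRET 671 and 617 nm emission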
# APOBEC3A inh – APOBEC3A ssDNA deaminase inhibitors, primary screen, selectivity assay for APOBEC3G inhibitor project, biochemical, FAM/TAMRA oligo cleavage fluorescence. DNA dC->dU-editing enzyme APOBEC-3A (Homo sapiens), P31941. recombinant A3A, FAM/TAMRA ssDNA deamination fluorescence. inhibition, % at 20 µM. 330,000 compounds, 0.41% hits. AID 493011, 2011;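 active = at least 40% inhibition at 20 µM here, with at most 30% in a related deaminase screen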
# ABHD5-PLIN5 inh – ABHD5-PLIN5 interaction inhibitors, primary screen, cell lysate, split luciferase complementation, luminescence; Perilipin-5 (Homo sapiens) + 1-acylglycerol-3-phosphate O-acyltransferase ABHD5 (Homo …; Split G. princeps luciferase complementation, 4 h; inhibition, % at 4 µM; 360,000 compounds, 0.78% hits;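 active = inhibition above the mean inhibition across every tested compound plus 3 SD, cut at about 22% in these data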
# PRMT1 confirm – PRMT1 methyltransferase inhibitors, confirmation, biochemical, fluorescence polarization, triplicate | shares compounds with PRMT1 inh | recombinant His-PRMT1, activity-based probe fluorescence polarization | inhibition, % at 2.79 µM | 3,300 compounds, 42% hits | AID 687036, 2013;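 active = mean inhibition across replicates above the hit cutoff derived for the earlier primary screen, cut at about 22% in these data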
# Hits are given with their value; n = inactive; x = not tested or not shown.
SMILES,PRMT1 inh,APOBEC3G inh,HCV NS3 hel inh,HCV core dimer,APOBEC3A inh,ABHD5-PLIN5 inh,PRMT1 confirm
CCc1c(O)nc(SCC(=O)Nc2nc3ccccc3s2)n(-c2ccccc2)c1=O,38,n,n,n,n,n,42
C[C@@H]1CCC[C@@]2(O[C@@H](CCO)C[C@@H](O)[C@@H]2O)O1,n,n,x,n,n,n,x
CCN=C1SC(C(=O)NCCc2ccccc2)CC(=O)N1CC (centres undefined),39,n,n,n,n,n,n
O=C(NCSc1ccncn1)c1ccccc1,49,n,n,n,n,n,n
Cc1cc(C)nc(SCC(=O)c2ccc(O)c(O)c2)n1,49,n,n,n,n,n,42
Fc1ccc(-c2nc3c4ccccc4ccn3c2Cc2ccccc2C(F)(F)F)cc1,x,x,x,x,x,n,x
CC(C)c1nnc(NC(=O)C2CCN(C(=O)Nc3ccccc3)CC2)s1,n,n,n,n,n,n,x
Cc1c(C(c2cc(O)ccc2O)c2c(C)n(C)n(-c3ccccc3)c2=O)c(=O)n(-c2ccccc2)n1C,33,x,x,x,x,n,n
C=CCn1c(SCC(=O)N2CC(C)OC(C)C2)nnc1-c1ccncc1 (centres undefined),n,n,x,x,n,n,x
Cc1ccc(S(=O)(=O)N2C[C@H]3N(C(=O)OC(C)C)N(C(=O)OC(C)C)C[C@H](OC(=O)NCc4ccccc4F)[C@@]3(O)C2)cc1,n,x,x,x,x,n,x
CCOc1ccccc1N1CC(C(=O)Nc2cc(S(=O)(=O)N3CCOCC3)ccc2OC(C)C)CC1=O (centres undefined),n,x,x,x,x,n,x
CCc1c(O)nc(SCC(=O)Nc2ccccc2C)n(-c2ccc(C)cc2)c1=O,29.6,n,n,n,n,n,n
CCCCN(CC)CCCNC(=O)c1ccc(CS(=O)(=O)c2ccccc2C)o1,n,n,n,n,n,n,x
CCc1c(O)nc(SCC(=O)Nc2cc(C)on2)n(-c2ccccc2)c1=O,53,n,n,n,n,n,24
CCCn1c(N)c(N(CCOC)C(=O)c2ccc(S(=O)(=O)N3CCOCC3)cc2)c(=O)[nH]c1=O,n,x,x,x,x,n,x
S=C(Nc1ccccn1)c1ccccn1,32,n,n,n,n,n,n
CCCN(C)C1CN(Cc2cn(Cc3ccccc3)nn2)S(=O)(=O)C1 (centres undefined),n,x,x,x,x,n,x
COc1ccc(N2C(=O)CC(N(C)CCc3ccc(OC)c(OC)c3)C2=O)cc1 (centres undefined),48,n,n,n,n,n,n
COc1ccc(CC(CC(=O)O)C(=O)Nc2ccc(Cl)c(Cl)c2)cc1 (centres undefined),n,n,n,n,n,n,x
Oc1ccc(Nc2ccccc2F)c2cccnc12,42,x,x,x,x,x,n
Cc1cc(C)cc(C(=O)N2CC(=O)Nc3ccccc32)c1,n,n,n,n,n,n,x
O=[N+]([O-])c1ccccc1SNc1ccccc1,n,x,x,x,x,n,x
CCCC1C2CN(C(C)C)CC=C2C(C#N)=C(N)C1(C#N)C#N (centres undefined),70,x,n,n,x,n,22
O=[N+]([O-])c1ccc(COc2ccccc2CN2CCCCC2)cc1,n,x,x,x,x,n,x
CCN(CC)c1ccc(/C=C(/C#N)c2nc3ccccc3[nH]2)c(OC(C)C)c1,41,n,n,n,n,n,n
[N-]=[N+]=NC[C@H](Cc1ccccc1)N1CC[C@@H](O)CCC1=O,n,n,n,n,n,n,x
CCN(CC)c1ccc2nc3ccc(N)cc3[n+](-c3ccccc3)c2c1,26,n,x,x,n,n,n
CCC(CO)n1c(SCc2cc(=O)oc3cc(C)ccc23)nc2ccccc2c1=O (centres undefined),77,n,n,n,n,n,67
FC(F)(F)c1ccccc1Cc1c(-c2ccco2)nc2c3ccccc3ccn12,32,x,x,x,x,x,23
